Experimental data taken from publication PMC4425413 (The Biochemical journal, 2015).

Key:
[1] = tested on: HeLa cells; assay: STS-induced apoptosis; format: cell-based; details: 100 nM STS 20 h without the peptides
How it was run: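 HeLa cells in DMEM + 10% FBS, grown to 70%–80% confluence. Apoptosis induced with 100 nM staurosporine for 20 h; untreated cells as control. Early apoptosis scored by Annexin V–FITC staining, late apoptosis by TUNEL, as percentage of cells. Means + S.D. from three independent experiments.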

[2] = tested on: selenite-induced cataracts in rats; assay: Selenite cataract in rat pups; format: in vivo, Sprague–Dawley rat; details: selenite alone compared with untreated controls

Compound | early-stage apoptosis (% of the cells), inducer alone ([1]; Annexin V–FITC) | late stage apoptosis (% of the cells), inducer alone ([1]; TUNEL) | total soluble lens proteins, selenite alone ([2]; Fig 9B) | lens GSH content, selenite alone ([2]; Fig 9C)
CN[C@@H]1C[C@H]2O[C@@](C)([C@@H]1OC)n1c3ccccc3c3c4c(c5c6ccccc6n2c5c31)C(=O)NC4 [STS, staurosporine] | 14% | 5% |  | 
O=[Se]([O-])[O-].[Na+].[Na+] [sodium selenite] |  |  | reduction | reduction
